Consider 13 molecules from ChEMBL document CHEMBL1155208 (Eur J Med Chem, 2009).

Data set [1] addresses T1, Muscarinic acetylcholine receptor M1 (Rattus norvegicus, UniProt P08482).
T1 sequence (P08482 whole entry): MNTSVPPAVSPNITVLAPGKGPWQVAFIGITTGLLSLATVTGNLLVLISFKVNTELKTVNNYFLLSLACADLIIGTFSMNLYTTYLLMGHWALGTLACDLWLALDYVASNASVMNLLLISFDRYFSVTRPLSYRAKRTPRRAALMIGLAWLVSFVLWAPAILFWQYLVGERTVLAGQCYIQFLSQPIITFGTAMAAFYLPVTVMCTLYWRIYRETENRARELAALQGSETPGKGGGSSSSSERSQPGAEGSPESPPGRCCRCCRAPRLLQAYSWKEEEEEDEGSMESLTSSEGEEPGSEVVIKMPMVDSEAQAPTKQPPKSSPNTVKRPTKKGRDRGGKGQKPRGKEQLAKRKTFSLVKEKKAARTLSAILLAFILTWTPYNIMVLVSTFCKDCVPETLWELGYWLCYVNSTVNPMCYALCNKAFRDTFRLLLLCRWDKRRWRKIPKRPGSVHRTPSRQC
As to the kind of experiment: Displacement of [3H]QNB from muscarinic M1 receptor in Wistar rat brain cortex membrane after 2 hrs by liquid scintillation counting. The class given is cell membranes. (Loss of bound radioactivity is the signal in a displacement assay; it reports binding, not function.)

In data set [2] the test system is Rattus norvegicus. The data set is described as follows: Effect on scopolamine-induced memory loss and learning impairment in Wistar rat assessed as transfer latency at 0.1 mg/kg, ip after 30 mins by elevated plus maze test. On the set-up: unit not given beside the values. The format is functional. Conditions: route intraperitoneal. In outline: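 Male Wistar rats on an elevated plus maze. Scopolamine 0.4 mg/kg ip; test compound 0.1 mg/kg ip given together with scopolamine 30 min before exploration; controls received distilled water. On day 1 each rat explored the maze for 90 s. Transfer latency was measured on day 1 (TL1, learning) and on day 2 in the same animals (TL2, memory), and the average was reported.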

Data set [3] concerns Rattus norvegicus. The data set is described as follows: Antiamnesic activity against scopolamine-induced memory loss in Wistar rat assessed as time taken to reach shock free zone at 0.1 mg/kg, ip measured for 15 mins by passive avoidance step-down task test. The class given is functional. Details: unit not given beside the values. As to conditions: route intraperitoneal. Put shortly:
(§1)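 Male Wistar rats (200-250 g), scopolamine 0.4 mg/kg ip to induce memory loss; test compound 0.1 mg/kg ip given together with scopolamine. Passive avoidance step-down task run in a rodent memory evaluator. Read-outs: basal latency (s) to reach the shock-free zone over trials I-III, memory latency (s) and number of mistakes, given as mean ± S.E.M.; p < 0.005 taken as significant.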

The subject of data set [4] is Rattus norvegicus. The data set is described as follows: Antiamnesic activity against scopolamine-induced memory loss in Wistar rat assessed as latency time at 0.1 mg/kg, ip measured for 15 mins by passive avoidance step-down task test. The class given is functional. On the set-up: unit not given beside the values. As to conditions: route intraperitoneal. In outline: as §1

The subject of data set [5] is Rattus norvegicus. The data set is described as follows: Antiamnesic activity against scopolamine-induced memory loss in Wistar rat assessed as number of mistake done at 0.1 mg/kg, ip measured for 15 mins by passive avoidance step-down task test. The class given is functional. Conditions: route intraperitoneal. In outline: as §1
Data set [6] relates to Rattus norvegicus. As to the kind of experiment: Acute toxicity in po dosed rat assessed as death after 1 week. The class given is organism-based. Conditions: in vivo, 168 h. In outline:
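Rats fasted 16 h, six per group, given various oral doses; deaths recorded daily over 1 week of observation after treatment.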

Each structure is given as a SMILES string. pIC50, pKi: −log10 of the molar value.

In data set [1], `CN1CCC=C(C2SCC(=O)N2c2ccc(C(=O)O)cc2)C1` (stereo unspecified) had a pIC50 of 4.13. In data set [1], this molecule gave a pKi of 4.43. For the same molecule, the Activity is 18 in data set [2]; 6 in data set [3]; 4 in data set [4]; 14 in data set [5]; “Non-toxic” in data set [6].

For the molecule `CC(C)N1C(=O)CSC1C1=CCCN(C)C1` (stereo unspecified), the pIC50 in data set [1] is 3.24. The pKi in data set [1] is 4.01. For the same molecule, the Activity is recorded as 35 in data set [2]; 8 in data set [3]; 3 in data set [4]; 30 in data set [5]; “Non-toxic” in data set [6].

`CN1CCC=C(C2SCC(=O)N2c2ccc(Br)cc2)C1` (stereo unspecified) had a pIC50 in data set [1] of 3.27. The molecule also gave a pKi in data set [1] of 3.91. The Activity in data set [2] is 38; in data set [3] it was 7; in data set [4] it was 3; in data set [5], 29; in data set [6] it was “Non-toxic”.

With `CN1CCC=C(C2SCC(=O)N2c2ccc([N+](=O)[O-])cc2)C1` (stereo unspecified), in data set [1], the pIC50 is 3.80. The molecule also had a pKi in data set [1] of 4.37. Also, the Activity in data set [2] was 21; in data set [3], 7; in data set [4] it was 4; in data set [5] it was 25; in data set [6] it was “Non-toxic”.

`CN1CCC=C(C2SCC(=O)N2c2ccccc2)C1` (stereo unspecified) gave a pIC50 in data set [1] of 3.05. Besides, the pKi in data set [1] was 3.98. Besides, the Activity in data set [2] was 44; in data set [3], 8; in data set [4] it was 4; in data set [5], 32; in data set [6], “Non-toxic”.

`CN1CCC=C(C2SCC(=O)N2c2ccc(Nc3ccccc3)cc2)C1` (stereo unspecified): the pIC50 in data set [1] is 4.32. In data set [1], the pKi is 4.72. In addition, the Activity in data set [2] is on record as 14; in data set [3], 5; in data set [4], 3; in data set [5] it was 16; in data set [6], “Non-toxic”.

The molecule `CN1CCC=C(C2SCC(=O)N2c2cccc(O)c2)C1` (stereo unspecified) had a pIC50 in data set [1] of 3.25. Also, the pKi in data set [1] was 3.99. Moreover, the Activity is reported as 22 in data set [2]; 6 in data set [3]; 3 in data set [4]; 23 in data set [5]; “Non-toxic” in data set [6].

In data set [1], `CCCCCCN1C(=O)CSC1C1=CCCN(C)C1` (stereo unspecified) had a pIC50 of 3.20. Further, the pKi in data set [1] is 3.96. Besides, the Activity in data set [2] is 30; in data set [3] it was 7; in data set [4], 4; in data set [5], 21; in data set [6] it was “Non-toxic”.

`CCN1C(=O)CSC1C1=CCCN(C)C1` (stereo unspecified): the pIC50 in data set [1] is 3.17. In data set [1], this molecule had a pKi of 3.64. Further, the Activity in data set [2] is recorded as 45; in data set [3], 4; in data set [4] it was 2; in data set [5] it was 21; in data set [6], “Non-toxic”.

Take `CN1CCC=C(C2SCC(=O)N2Cc2ccccc2)C1` (stereo unspecified): the pIC50 in data set [1] is 3.10. For the same molecule, the pKi in data set [1] was 3.83. Also, the Activity in data set [2] is on record as 19; in data set [3] it was 7; in data set [4] it was 4; in data set [5] it was 30; in data set [6], “Non-toxic”.

Take `Cc1ccc(N2C(=O)CSC2C2=CCCN(C)C2)c([N+](=O)[O-])c1` (stereo unspecified): the pIC50 in data set [1] is 3.20. Further, in data set [1], the pKi is 3.90. Further, the Activity in data set [2] is listed as 40; in data set [3], 5; in data set [4], 3; in data set [5], 25; in data set [6] it was “Non-toxic”.

Molecule `CCCCN1C(=O)CSC1C1=CCCN(C)C1` (stereo unspecified) had a pIC50 in data set [1] of 4.17. For the same molecule, the pKi in data set [1] is 4.49. The Activity in data set [2] is 17; in data set [3], 5; in data set [4], 4; in data set [5] it was 12; in data set [6], “Non-toxic”.

Regarding `CN1CCC=C(C2SCC(=O)N2c2ccc(Cl)cc2)C1` (stereo unspecified), in data set [1], the pIC50 was 3.19. The same molecule had a pKi in data set [1] of 3.70. In addition, the Activity in data set [2] is reported as 42; in data set [3], 3; in data set [4], 3; in data set [5] it was 28; in data set [6] it was “Non-toxic”.

The term pIC50 denotes −log10 of the IC50, conventionally taken in molar units. In general, pKi refers to the Ki on a negative log10 scale, so that one unit is a factor of ten.
